Results published in ChEMBL document CHEMBL1127020, “3-Quinolinecarboxamides. A series of novel orally-active antiherpetic agents” (1993).
≈ marks a conversion by molar mass, not a printed value. Calls of active or inactive are those of the source. The rule behind the calls is not given here.

Assays:
Vero [1] = experiment: (§1) In vitro minimum inhibitory concentration against herpes simplex virus-2 (HSV-2) by plaque-reduction assay in vero cells; assay type: functional, cell-based; settings: Chlorocebus sabaeus
Summary of the method: (§2)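 Vero monolayers (2 days old, confluent; Hank's MEM + 5% inactivated FCS, 37 °C, 2% CO2) infected with ~80 PFU; after 1-h adsorption, overlay of M199/5% FCS with 1:150 human immune serum globulin plus serial 2-fold compound dilutions (1:200 from DMSO). 3 d incubation, glutaraldehyde fix, crystal violet stain, plaque count. MIC = lowest concentration giving 50% plaque reduction; mean of ≥2 experiments.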

Human alphaherpesvirus 2 [2] = experiment: Minimum effective dose against herpes simplex virus-2 (HSV-2) by oral administration in female mice.; assay type: functional; settings: Human alphaherpesvirus 2, po; read-out: MED
Human alphaherpesvirus 2 [3] = experiment: In vitro maximum tolerated level against herpes simplex virus-2 (HSV-2) by plaque-reduction assay in vero cells; assay type: functional
Human alphaherpesvirus 2 [4] = experiment: In vivo maximum tolerated dose against herpes simplex virus-2 (HSV-2) by oral administration in female mice; assay type: functional
Vero [5] = experiment: Tested in vitro for minimum inhibitory concentration against herpes simplex virus-1 (HSV-1) F strain by plaque-reduction assay in vero cells; assay type: functional; settings: Chlorocebus sabaeus; summary of the method: as §2
Vero [6] = experiment: Tested in vitro for minimum inhibitory concentration against herpes simplex virus-1 (HSV-1) KOS, ACG strain by plaque-reduction assay in vero cells; assay type: functional; settings: Chlorocebus sabaeus; summary of the method: as §2
Human alphaherpesvirus 2 [7] = experiment: as §1; assay type: functional
Vero [8] = experiment: Tested in vitro for minimum inhibitory concentration against herpes simplex virus-2 (HSV-2) 2011 strain by plaque-reduction assay in vero cells; settings: Chlorocebus sabaeus
Vero [9] = experiment: Tested in vitro for minimum inhibitory concentration against herpes simplex virus-1 (HSV-1) 2992 strain by plaque-reduction assay in vero cells; assay type: functional; settings: Chlorocebus sabaeus; summary of the method: as §2
Vero [10] = experiment: Tested in vitro for minimum inhibitory concentration against herpes simplex virus-2 (HSV-2) 2115 strain by plaque-reduction assay in vero cells; assay type: functional; settings: Chlorocebus sabaeus; summary of the method: as §2
Vero [11] = experiment: Tested in vitro for minimum inhibitory concentration against herpes simplex virus-2 (HSV-2) curtis strain by plaque-reduction assay in vero cells; assay type: functional; settings: Chlorocebus sabaeus; summary of the method: as §2
Vero [12] = experiment: Tested in vitro for minimum inhibitory concentration against herpes simplex virus-1 (HSV-1) KOS strain by plaque-reduction assay in vero cells; assay type: functional; settings: Chlorocebus sabaeus; summary of the method: as §2
Vero [13] = experiment: Tested in vitro for minimum inhibitory concentration against herpes simplex virus-1 (HSV-1) 1142 strain by plaque-reduction assay in vero cells; assay type: functional; settings: Chlorocebus sabaeus; summary of the method: as §2
Mus musculus = experiment: Tested in vivo for minimum effective dose against herpes simplex virus-2 (HSV-2) by oral administration in female mice;not active; assay type: functional, organism-based
Summary of the method: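 Swiss female ICR mice (13–15 g) infected intravaginally with HSV-2 (Curtis) at a dose set for 80% mortality. Compound suspended in 1% gum tragacanth/2% Tween 80, given intragastrically at serial 2-fold doses, 20 mice per dose, 2 h before infection then twice daily for 5 d. Mortality followed 14 d; MED = lowest dose with survival differing from placebo (Mantel-Cox, Breslow).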

Vero [14] = experiment: Tested in vitro for minimum inhibitory concentration against herpes simplex virus-2 (HSV-2) by plaque-reduction assay in vero cells; not active; assay type: functional, cell-based; settings: Chlorocebus sabaeus; summary of the method: as §2
Vero [15] = experiment: Tested in vitro for minimum inhibitory concentration against herpes simplex virus-2 (HSV-2) 2011 strain by plaque-reduction assay in vero cells; assay type: functional; settings: Chlorocebus sabaeus; summary of the method: as §2

Row | Compound | minimal effective dose (Human alphaherpesvirus 2 [2]) | MTL (Human alphaherpesvirus 2 [3]) | MTD (Human alphaherpesvirus 2 [4]) | MIC (Human alphaherpesvirus 2 [7]) | other results
1 | NC(=O)c1cn(-c2ccc(F)cc2)c2cc(-c3cc[n+]([O-])cc3)ccc2c1=O | 25 mg/kg | >12.5 µg/mL | 100 mg/kg |  | MIC (Vero [1]): inactive
2 | CCn1cc(C(=O)NNC)c(=O)c2ccc(-c3ccncc3)cc21 |  | 25 µg/mL |  |  | MIC (Vero [1]): inactive
3 | NC(=O)c1cn(-c2ccc(F)cc2)c2cc(-c3ccncc3)ccc2c1=O | 25 mg/kg | 6.25 µg/mL | 50 mg/kg | 0.24 µg/mL (≈ 0.668 µM) | MIC (Vero [5]): 0.13 µg/mL (≈ 0.362 µM); MIC (Vero [6]): 0.32 µg/mL (≈ 0.89 µM); MIC (Vero [8]): 0.15 µg/mL (≈ 0.417 µM); MIC (Vero [9]): 0.24 µg/mL (≈ 0.668 µM); MIC (Vero [10]): 0.13 µg/mL (≈ 0.362 µM); MIC (Vero [11]): 0.24 µg/mL (≈ 0.668 µM); MIC (Vero [12]): 0.23 µg/mL (≈ 0.64 µM); MIC (Vero [13]): 0.18 µg/mL (≈ 0.501 µM)
4 | CCn1cc(C(=O)NN)c(=O)c2ccc(-c3ccncc3)cc21 |  | 50 µg/mL | 100 mg/kg | 38 µg/mL (≈ 123 µM) | MED (Mus musculus): inactive
5 | CCn1cc(C(=O)N(C)O)c(=O)c2ccc(-c3ccncc3)cc21 |  | 50 µg/mL |  |  | MIC (Vero [14]): inactive
6 | CCn1cc(C(=O)NO)c(=O)c2ccc(-c3ccncc3)cc21 |  | 25 µg/mL | 100 mg/kg | 6.8 µg/mL (≈ 22 µM) | MED (Mus musculus): inactive
7 | Nc1nc2c(ncn2COCCO)c(=O)[nH]1 [ACYCLOVIR] | 12 mg/kg | >200 µg/mL | >200 mg/kg | 1.3 µg/mL (≈ 5.77 µM) | MIC (Vero [5]): 0.29 µg/mL (≈ 1.29 µM); MIC (Vero [6]): 43 µg/mL (≈ 191 µM); MIC (Vero [15]): 43 µg/mL (≈ 191 µM); MIC (Vero [9]): 11 µg/mL (≈ 48.8 µM); MIC (Vero [10]): 77 µg/mL (≈ 342 µM); MIC (Vero [11]): 1.3 µg/mL (≈ 5.77 µM); MIC (Vero [12]): 0.14 µg/mL (≈ 0.622 µM); MIC (Vero [13]): 7.8 µg/mL (≈ 34.6 µM)
8 | NC(=O)c1c(N)n(-c2ccc(F)cc2)c2cc(-c3ccncc3)ccc2c1=O | 50 mg/kg | >100 µg/mL | 50 mg/kg | 0.33 µg/mL (≈ 0.881 µM) | 
